Source: ChEMBL document CHEMBL2203235, “Optimization of a natural product-based class of γ-secretase modulators” (J Med Chem, 2012)

How the values were obtained:
[1] = Modulation of gamma secretase in CHO-2B7 cells assessed as reduction in amyloid beta 42 level after 5 hrs by MSD ELISA; type: cell-based; conditions: Cricetulus griseus, CHO-2B7, 5 h
[2] = Modulation of gamma secretase in CHO-2B7 cells assessed as reduction in amyloid beta 40 level after 5 hrs by MSD ELISA; type: cell-based; conditions: Cricetulus griseus, CHO-2B7, 5 h
[3] = Metabolic stability in human liver microsomes assessed as compound remaining at 1 uM at 60 mins by LC/MS/MS analysis in absence of NADPH; type: ADME, Microsome; conditions: liver microsomes, read-out: Stability
In short: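 Human liver microsomes were run without NADPH as a qualitative read of susceptibility to enzymatic hydrolysis. The read-out was percent parent remaining at 60 min.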

[4] = system: Liver microsomes; assay: Metabolic stability in human liver microsomes at 1 uM after 60 mins by LC/MS/MS analysis; conditions: 1 h

Stability [4]	Compound	IC50 [1]	IC50 [2]	remaining at 1 h, 1 µM [3]
	C=C(C)CO[C@@H]([C@H]1C[C@@H](C)[C@H]2[C@H](O1)[C@H](O)[C@@]1(C)[C@@H]3CC[C@H]4C(C)(C)[C@@H](O[C@H]5CN(C6COC6)CCO5)CC[C@@]45C[C@@]35CC[C@]21C)C(C)(C)O	340 nM	11000 nM	84%
	CC(C)O[C@@H]([C@H]1C[C@@H](C)[C@H]2[C@H](O1)[C@H](O)[C@@]1(C)[C@@H]3CC[C@H]4C(C)(C)[C@@H](O[C@H]5CN(C6COC6)CCO5)CC[C@@]45C[C@@]35CC[C@]21C)C(C)(C)O	440 nM	2800 nM	105%
	C[C@@H]1C[C@H](COC(N)=O)O[C@H]2[C@H]1[C@@]1(C)CC[C@@]34C[C@@]35CC[C@H](O[C@H]3CN(C(=O)CC6CC6)CCO3)C(C)(C)[C@@H]5CC[C@H]4[C@]1(C)[C@H]2O	840 nM	35000 nM	77%
	CC(=O)O[C@H](C(C)C)[C@H]1C[C@@H](C)[C@H]2[C@H](O1)[C@H](O)[C@@]1(C)[C@@H]3CC[C@H]4C(C)(C)[C@@H](O)CC[C@@]45C[C@@]35CC[C@]21C	780 nM	7500 nM	0%
	CC(C)[C@@H](OC(=O)N(C)C)[C@H]1C[C@@H](C)[C@H]2[C@H](O1)[C@H](O)[C@@]1(C)[C@@H]3CC[C@H]4C(C)(C)[C@@H](O)CC[C@@]45C[C@@]35CC[C@]21C	1000 nM	10000 nM	81%
	CNC(=O)O[C@H](C(C)C)[C@H]1C[C@@H](C)[C@H]2[C@H](O1)[C@H](O)[C@@]1(C)[C@@H]3CC[C@H]4C(C)(C)[C@@H](O[C@H]5CNCCO5)CC[C@@]45C[C@@]35CC[C@]21C	480 nM	4300 nM	95%
	CCO[C@H](C(C)C)[C@H]1C[C@@H](C)[C@H]2[C@H](O1)[C@H](O)[C@@]1(C)[C@@H]3CC[C@H]4C(C)(C)[C@@H](O)CC[C@@]45C[C@@]35CC[C@]21C	4400 nM		85%
	CO[C@@H]([C@H]1C[C@@H](C)[C@H]2[C@H](O1)[C@H](O)[C@@]1(C)[C@@H]3CC[C@H]4C(C)(C)[C@@H](O[C@H]5CN(C6COC6)CCO5)CC[C@@]45C[C@@]35CC[C@]21C)C(C)(C)O	690 nM	9900 nM	93%
	CC(C)[C@@H](OC(N)=O)[C@H]1C[C@@H](C)[C@H]2[C@H](O1)[C@H](O)[C@@]1(C)[C@@H]3CC[C@H]4C(C)(C)[C@@H](OC(N)=O)CC[C@@]45C[C@@]35CC[C@]21C	700 nM	1200 nM	103%
	CNC(=O)O[C@H](C(C)C)[C@H]1C[C@@H](C)[C@H]2[C@H](O1)[C@H](O)[C@@]1(C)[C@@H]3CC[C@H]4C(C)(C)[C@@H](OC(=O)NC5CNC5)CC[C@@]45C[C@@]35CC[C@]21C	120 nM	5000 nM	110%
	CC(=O)O[C@@H]([C@H]1C[C@@H](C)[C@H]2[C@H](O1)[C@H](O)[C@@]1(C)[C@@H]3CC[C@H]4C(C)(C)[C@@H](OC(=O)N5CCC5)CC[C@@]45C[C@@]35CC[C@]21C)C(C)(C)O	510 nM	15000 nM	17%
	CC(C)[C@@H](OC(N)=O)[C@H]1C[C@@H](C)[C@H]2[C@H](O1)[C@H](O)[C@@]1(C)[C@@H]3CC[C@H]4C(C)(C)[C@@H](O[C@H]5CNCCO5)CC[C@@]45C[C@@]35CC[C@]21C	650 nM	1700 nM	108%
	CNC(=O)O[C@H](C(C)C)[C@H]1C[C@@H](C)[C@H]2[C@H](O1)[C@H](O)[C@@]1(C)[C@@H]3CC[C@H]4C(C)(C)[C@@H](O)CC[C@@]45C[C@@]35CC[C@]21C	890 nM	8500 nM	96%
	CC(=O)O[C@@H]([C@H]1C[C@@H](C)[C@H]2[C@H](O1)[C@H](O)[C@@]1(C)[C@@H]3CC[C@H]4C(C)(C)[C@@H](OC(=O)N5CCOCC5)CC[C@@]45C[C@@]35CC[C@]21C)C(C)(C)O	310 nM	14000 nM	2%
	CNC(=O)OC[C@H]1C[C@@H](C)[C@H]2[C@H](O1)[C@H](O)[C@@]1(C)[C@@H]3CC[C@H]4C(C)(C)[C@@H](O[C@H]5CN(C(=O)CC6CC6)CCO5)CC[C@@]45C[C@@]35CC[C@]21C	350 nM	81000 nM	81%
	CC(C)CO[C@@H]([C@H]1C[C@@H](C)[C@H]2[C@H](O1)[C@H](O)[C@@]1(C)[C@@H]3CC[C@H]4C(C)(C)[C@@H](O[C@H]5CN(C6COC6)CCO5)CC[C@@]45C[C@@]35CC[C@]21C)C(C)(C)O	3000 nM	6000 nM	78%
	CCO[C@@H]([C@H]1C[C@@H](C)[C@H]2[C@H](O1)[C@H](O)[C@@]1(C)[C@@H]3CC[C@H]4C(C)(C)[C@@H](OC(=O)N5CCOCC5)CC[C@@]45C[C@@]35CC[C@]21C)C(C)(C)O	220 nM	2000 nM	77%
	CCO[C@@H]([C@H]1C[C@@H](C)[C@H]2[C@H](O1)[C@H](O)[C@@]1(C)[C@@H]3CC[C@H]4C(C)(C)[C@@H](O)CC[C@@]45C[C@@]35CC[C@]21C)C(C)(C)O	350 nM	5500 nM	100%
	CC(C)[C@@H](OC(=O)N(C)C)[C@H]1C[C@@H](C)[C@H]2[C@H](O1)[C@H](O)[C@@]1(C)[C@@H]3CC[C@H]4C(C)(C)[C@@H](OC(=O)NC5CNC5)CC[C@@]45C[C@@]35CC[C@]21C	300 nM	9500 nM	113%
	CC(C)[C@@H](OC(=O)N(C)C)[C@H]1C[C@@H](C)[C@H]2[C@H](O1)[C@H](O)[C@@]1(C)[C@@H]3CC[C@H]4C(C)(C)[C@@H](O[C@H]5CNCCO5)CC[C@@]45C[C@@]35CC[C@]21C	580 nM	5900 nM	114%
Stable	CCO[C@@H]([C@H]1C[C@@H](C)[C@H]2[C@H](O1)[C@H](O)[C@@]1(C)[C@@H]3CC[C@H]4C(C)(C)[C@@H](O[C@H]5CN(CC)CCO5)CC[C@@]45C[C@@]35CC[C@]21C)C(C)(C)O	210 nM	2700 nM	
Stable	CC(C)[C@@H](OC(=O)N1CCC1)[C@H]1C[C@@H](C)[C@H]2[C@H](O1)[C@H](O)[C@@]1(C)[C@@H]3CC[C@H]4C(C)(C)[C@@H](O[C@H]5CN(CCCC(=O)O)CCO5)CC[C@@]45C[C@@]35CC[C@]21C	280 nM	7500 nM	

Compound	Stability [4]	IC50 [1]	IC50 [2]	remaining at 1 h, 1 µM [3]
CCO[C@@H]([C@H]1C[C@@H](C)[C@H]2[C@H](O1)[C@H](O)[C@@]1(C)[C@@H]3CC[C@H]4C(C)(C)[C@@H](O[C@H]5CN(C(=O)C(C)C)CCO5)CC[C@@]45C[C@@]35CC[C@]21C)C(C)(C)O	Stable	170 nM	3500 nM	
